In ChEMBL document CHEMBL2424614, “A novel p-terphenyl derivative inducing cell-cycle arrest and apoptosis in MDA-MB-435 cells through topoisomerase inhibition” (Eur J Med Chem, 2013):
The source made the active and inactive calls. The rule behind the calls is not given here.

Columns and labels:
Calf thymus DNA [1] = assay: Induction of DNA intercalation activity of calf thymus DNA topoisomerase 1 assessed as unwinding of pBR322 DNA at 2 ug/ml after 30 mins by Agarose gel electrophoresis; assay type: nucleic-acid assay; conditions: Bos taurus
Outline: (§1)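 Relaxed pBR322 made by treating supercoiled plasmid with excess Topo I (10 units), then proteinase K digestion at 37 °C, phenol-chloroform extraction and ethanol precipitation. Relaxed DNA incubated with compound at 37 °C for 30 min; stopped with gel loading buffer. Run on 1% agarose, TAE, 5 V/cm for 2 h; stained with ethidium bromide 0.5 µg/mL, viewed under UV.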

[2] = target: DNA topoisomerase 2-alpha (Homo sapiens) (UniProt P11388); assay: Inhibition of recombinant human DNA topoisomerase 2-alpha assessed as supression of kDNA decatenation at 100 uM after 30 mins by agarose gel electrophoresis
DNA topoisomerase 2-alpha (Homo sapiens), sequence (P11388 whole entry): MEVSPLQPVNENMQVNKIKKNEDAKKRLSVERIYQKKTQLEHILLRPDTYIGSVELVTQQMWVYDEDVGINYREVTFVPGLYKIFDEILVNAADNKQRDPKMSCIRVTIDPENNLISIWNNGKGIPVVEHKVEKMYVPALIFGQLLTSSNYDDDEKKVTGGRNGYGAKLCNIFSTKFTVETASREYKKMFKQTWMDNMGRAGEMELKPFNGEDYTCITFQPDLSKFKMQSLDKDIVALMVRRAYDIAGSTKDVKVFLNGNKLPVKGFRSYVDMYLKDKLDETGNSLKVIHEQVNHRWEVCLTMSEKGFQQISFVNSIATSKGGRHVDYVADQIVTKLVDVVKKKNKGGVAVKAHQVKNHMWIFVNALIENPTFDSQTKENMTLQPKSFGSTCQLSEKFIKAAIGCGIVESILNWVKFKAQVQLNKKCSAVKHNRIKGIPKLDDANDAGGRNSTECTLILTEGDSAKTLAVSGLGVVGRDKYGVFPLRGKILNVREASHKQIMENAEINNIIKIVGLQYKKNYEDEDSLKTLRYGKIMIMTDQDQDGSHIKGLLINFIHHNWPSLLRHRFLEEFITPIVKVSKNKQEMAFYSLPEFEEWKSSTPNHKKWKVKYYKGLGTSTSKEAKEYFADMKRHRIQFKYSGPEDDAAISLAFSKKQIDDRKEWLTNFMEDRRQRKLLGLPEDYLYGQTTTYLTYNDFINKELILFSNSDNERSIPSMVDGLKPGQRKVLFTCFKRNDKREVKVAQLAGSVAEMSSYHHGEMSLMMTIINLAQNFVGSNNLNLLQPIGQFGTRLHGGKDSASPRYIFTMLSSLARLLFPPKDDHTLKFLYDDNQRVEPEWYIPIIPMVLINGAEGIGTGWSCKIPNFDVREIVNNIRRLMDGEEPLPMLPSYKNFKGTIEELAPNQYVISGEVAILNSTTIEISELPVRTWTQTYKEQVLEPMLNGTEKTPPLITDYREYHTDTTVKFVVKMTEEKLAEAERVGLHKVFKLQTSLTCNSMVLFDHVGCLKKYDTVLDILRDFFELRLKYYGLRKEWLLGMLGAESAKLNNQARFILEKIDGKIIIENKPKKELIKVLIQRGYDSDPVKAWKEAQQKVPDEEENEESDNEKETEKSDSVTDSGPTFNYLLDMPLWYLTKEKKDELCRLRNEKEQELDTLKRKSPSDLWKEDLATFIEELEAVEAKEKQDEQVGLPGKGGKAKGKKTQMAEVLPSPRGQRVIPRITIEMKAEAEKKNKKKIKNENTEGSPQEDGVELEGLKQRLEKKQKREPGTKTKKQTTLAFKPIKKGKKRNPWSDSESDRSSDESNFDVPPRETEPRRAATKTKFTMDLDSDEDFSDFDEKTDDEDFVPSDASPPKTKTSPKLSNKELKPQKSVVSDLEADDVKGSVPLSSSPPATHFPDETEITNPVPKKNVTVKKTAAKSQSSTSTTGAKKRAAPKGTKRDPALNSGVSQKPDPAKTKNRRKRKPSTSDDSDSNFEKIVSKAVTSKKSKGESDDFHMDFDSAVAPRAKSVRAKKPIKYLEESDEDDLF
Outline: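 ATP-dependent decatenation assay: 0.20 µg kDNA with 2 units Topo IIα at 37 °C for 30 min, 20 µL. Buffer: 50 mM Tris pH 8.0, KCl, 10 mM MgCl₂, 0.5 mM ATP, 0.5 mM DTT, 30 µg/mL BSA. Stopped with 10% SDS. Agarose gel scored for kDNA versus released minicircles.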

Bos taurus = species on record: Bos taurus; assay: Inhibition of calf thymus DNA topoisomerase 1-mediated relaxation of supercoiled pBR322 DNA at 100 uM after 30 mins by Agarose gel electrophoresis
Outline: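 Relaxation assay with 0.5 µg supercoiled pBR322 and 1 unit calf thymus Topo I, 20 µL. Buffer: 10 mM Tris–HCl pH 7.9, 150 mM NaCl, 0.1% BSA, 1 mM spermidine, 5% glycerol. Incubated 37 °C for 30 min; stopped with sarcosyl stop solution. 1% agarose gel, 5 V/cm, 2 h, TAE; ethidium bromide stain (0.5 µg/mL), UV. DMSO stocks. At least duplicate.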

[3] = target: DNA topoisomerase 2-alpha (Homo sapiens) (UniProt P11388); assay: Inhibition of recombinant human DNA topoisomerase 2-alpha-mediated relaxation of supercoiled pBR322 DNA at 100 uM after 30 mins by Agarose gel electrophoresis
Outline: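 Relaxation assay with 0.5 µg supercoiled pBR322 and 1 unit recombinant human Topo IIα, 20 µL. Incubated 30 min at 30 °C; stopped with 7 mM EDTA. 1% agarose gel, 5 V/cm, 2 h, TAE; ethidium bromide stain, UV. DMSO stocks. At least duplicate.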

MDA-MB-435 [4] = assay: Cytotoxicity against human MDA-MB-435 cells assessed as growth inhibition at 100 uM after 72 hrs by MTT assay
Calf thymus DNA [5] = assay: Induction of DNA intercalation activity of calf thymus DNA topoisomerase 1 assessed as unwinding of pBR322 DNA at 10 ug/ml after 30 mins by Agarose gel electrophoresis; assay type: nucleic-acid assay; conditions: Bos taurus; outline: as §1
LNCaP = assay: Cytotoxicity against human LNCAP cells assessed as growth inhibition after 72 hrs by MTT assay; assay type: functional, cell-based
Outline: (§2)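 MTT assay: cells treated in triplicate with a range of concentrations for 72 h at 37 °C, 5% CO2. Medium replaced, MTT (5 mg/mL) added for 4 h, then SDS/isobutanol/HCl solubiliser overnight. Absorbance read at 590 nm. Inhibition calculated against control and blank wells; IC50 is concentration giving 50% growth inhibition; three independent experiments.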

A549 = assay: Cytotoxicity against human A549 cells assessed as growth inhibition after 72 hrs by MTT assay; assay type: functional, cell-based; outline: as §2
MDA-MB-435 [6] = assay: Cytotoxicity against human MDA-MB-435 cells assessed as growth inhibition after 72 hrs by MTT assay; assay type: functional, cell-based; outline: as §2
MDA-MB-435 [7] = assay: Induction of DNA damage in human MDA-MB-435 cells assessed as phosphorylation of H2AX at Ser139 at 10 uM after 12 hrs by Western blotting analysis; assay type: functional, cell-based
Outline: (§3)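 Treated MDA-MB-435 cells lysed in ice-cold Tris-HCl pH 7.4 buffer with Triton, phosphatase and protease inhibitors. Lysates clarified, boiled in SDS loading buffer, run on 8-12% SDS-PAGE and blotted. Membranes blocked in 5% skim milk, probed with primary antibodies, then peroxidase secondaries with ECL detection. β-actin as loading control.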

MDA-MB-435 [8] = assay: Induction of DNA damage in human MDA-MB-435 cells assessed as phosphorylation of p53 at Ser15 at 10 uM after 12 hrs by Western blotting analysis; assay type: functional, cell-based; outline: as §3
MDA-MB-435 [9] = assay: Induction of DNA damage in human MDA-MB-435 cells assessed as phosphorylation of ATM at Ser1981 at 10 uM after 12 hrs by Western blotting analysis; assay type: functional, cell-based; outline: as §3
Calf thymus DNA [10] = assay: Induction of DNA intercalation activity of calf thymus DNA topoisomerase 1 assessed as unwinding of pBR322 DNA at 100 uM after 30 mins by Agarose gel electrophoresis; assay type: nucleic-acid assay; conditions: Bos taurus; outline: as §1

SMILES | inhibition [2] | inhibition (Bos taurus) | inhibition [3] | other results
CC[n+]1c(-c2ccccc2)c2cc(N)ccc2c2ccc(N)cc21 |  |  |  | Activity (Calf thymus DNA [1]): Active
COc1ccc(-c2ccc(-c3ccc(O)cc3)cc2)cc1OC | inactive | inactive | inactive | 
COc1ccc(-c2cc(OC)c(-c3ccc(OC)c(OC)c3)c(OC)c2)cc1 | inactive | inactive | inactive | Activity (MDA-MB-435 [4]): inactive
CC[N+](C)(CC)CCC[n+]1c(-c2ccccc2)c2cc(N)ccc2c2ccc(N)cc21 |  |  |  | Activity (Calf thymus DNA [5]): Active
Oc1ccc(-c2ccc(-c3ccc(O)c(O)c3)c(O)c2O)cc1 | Active | inactive |  | growth inhibition (GI) (LNCaP): Active; growth inhibition (GI) (A549): Active; growth inhibition (GI) (MDA-MB-435 [6]): Active
COc1ccc(-c2ccc(-c3ccc(O)cc3)c(OC)c2OC)cc1OC | inactive | inactive | inactive | 
COc1ccc(-c2ccc(-c3ccc(OC)c(OC)c3)c(OC)c2)cc1 | inactive | inactive | inactive | Activity (MDA-MB-435 [4]): inactive
Oc1ccc(-c2cc(O)c(-c3ccc(O)c(O)c3)c(O)c2)cc1 | Active | Active |  | growth inhibition (GI) (LNCaP): Active; growth inhibition (GI) (A549): Active; growth inhibition (GI) (MDA-MB-435 [6]): Active
COc1cc([C@@H]2c3cc4c(cc3[C@@H](O[C@@H]3O[C@@H]5CO[C@@H](C)O[C@H]5[C@H](O)[C@H]3O)[C@H]3COC(=O)[C@H]23)OCO4)cc(OC)c1O |  |  |  | Activity (MDA-MB-435 [7]): Active; Activity (MDA-MB-435 [8]): Active; Activity (MDA-MB-435 [9]): Active
CC[C@@]1(O)C(=O)OCc2c1cc1n(c2=O)Cc2cc3c(O)cccc3nc2-1 |  | Active |  | Activity (Calf thymus DNA [10]): inactive
Oc1ccc(-c2ccc(-c3ccc(O)c(O)c3)c(O)c2)cc1 | Active | inactive |  | growth inhibition (GI) (LNCaP): Active; growth inhibition (GI) (A549): Active; growth inhibition (GI) (MDA-MB-435 [6]): Active
